Drawing on ChEMBL document CHEMBL3526035, “Role of the intestinal peptide transporter PEPT1 in oseltamivir absorption: in vitro and in vivo studies” (Drug Metab Dispos, 2012), this text covers Drug uptake for one molecule.

Where a SMILES comes first, the peptide text is derived from it. [ ]: non-standard residue; d: D form. Sar = CNCC(=O)O

Series [1] concerns the target T1, Solute carrier family 15 member 1 (Homo sapiens, UniProt P46059).
T1 sequence (P46059 whole entry): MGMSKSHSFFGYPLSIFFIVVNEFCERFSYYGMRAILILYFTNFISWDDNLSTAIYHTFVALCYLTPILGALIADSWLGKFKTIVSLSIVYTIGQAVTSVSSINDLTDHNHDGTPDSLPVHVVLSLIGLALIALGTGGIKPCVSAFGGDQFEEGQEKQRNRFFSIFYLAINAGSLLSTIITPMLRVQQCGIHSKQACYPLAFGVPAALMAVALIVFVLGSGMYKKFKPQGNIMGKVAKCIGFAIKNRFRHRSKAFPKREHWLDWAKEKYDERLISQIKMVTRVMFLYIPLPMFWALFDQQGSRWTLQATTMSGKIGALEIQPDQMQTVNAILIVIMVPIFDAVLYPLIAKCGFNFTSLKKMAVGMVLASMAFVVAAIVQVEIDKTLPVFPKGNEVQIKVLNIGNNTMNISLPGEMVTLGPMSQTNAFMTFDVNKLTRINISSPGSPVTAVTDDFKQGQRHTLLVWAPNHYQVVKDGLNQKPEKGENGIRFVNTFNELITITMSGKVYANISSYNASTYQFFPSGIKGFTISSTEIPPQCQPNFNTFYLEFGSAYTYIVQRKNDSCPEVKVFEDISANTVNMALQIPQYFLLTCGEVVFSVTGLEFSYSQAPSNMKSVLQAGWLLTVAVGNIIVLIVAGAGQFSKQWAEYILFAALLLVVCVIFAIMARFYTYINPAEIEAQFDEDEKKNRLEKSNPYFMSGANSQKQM
Put plainly: Drug uptake in CHOK1 cells expressing human PEPT1 by HPLC coupled with radiodetection analysis. The class given is ADME, cell-based. Particulars: cho-k1, TDE = time-dependent effect; call rule not given here. In short, it runs like this:
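Accumulation of [14C]oseltamivir or its carboxylate in CHO-PEPT1 versus CHO-K1 cells. Conditions varied: KH buffer (with MES) or Hanks' balanced salt solution, pH 5 or 6 readjusted after substrate addition, 30 s to 15 min at 37°C. Uptake was quenched with ice-cold PBS-BSA, followed by Triton X-100 lysis, scintillation counting, and BCA protein normalization. HPLC-radiodetection checked ester stability.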

A short description of series [2]: Drug uptake in CHOK1 cells at 2 uM after 10 mins measured per mg protein by HPLC coupled with radiodetection analysis. The class given is ADME, cell-based, Cricetulus griseus. Particulars: chinese hamster, cho-k1, 10 min. The procedure, abridged:
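CHO-K1 cells given 2 μM [3H]Gly-Sar in KH buffer at pH 6 for 10 min at 37°C. Ice-cold PBS-BSA quench, then washes and Triton lysis. Scintillation counts expressed as pmol/mg protein (BCA). n=6 experiments.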

Series [3] concerns the target T1, Solute carrier family 15 member 1. Put plainly: Drug uptake in CHOK1 cells expressing human PEPT1 at 2 uM after 10 mins measured per mg protein by HPLC coupled with radiodetection analysis. Type of series: ADME, cell-based. The following applies: cho-k1, 10 min. In short, it runs like this:
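Transporter functionality check: 2 µM [3H]Gly-Sar was incubated for 10 min at 37°C, pH 6, in KH/MES buffer with CHO-PEPT1 versus CHO-K1 cells. Intracellular radioactivity in Triton X-100 lysates was expressed as pmol/mg protein (BCA). Six independent experiments, triplicate wells.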

Series [4] can be described thus: Drug uptake in CHOK1 cells at 2 uM at pH 4 to 8 after 10 mins by HPLC coupled with radiodetection analysis. The class given is ADME, cell-based, Cricetulus griseus. Particulars: chinese hamster, cho-k1, pH 4, 10 min. The procedure, abridged: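 [3H]Gly-Sar at 2 μM in KH buffer over pH 4-8, incubated with CHO-K1 cells for 10 min at 37°C. Accumulated radioactivity in cell lysates counted and normalised to protein. Three independent experiments.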

In the case of `CN(CC(=O)O)C(=O)CN` [GLYCYLSARCOSINE] (H-Gly-[Sar]-OH), the Drug uptake result in series [1] is “tde”; in series [2], 1.1 pmol; in series [3] it was 182 pmol; in series [4], “Active”.
